# An excerpt weighted towards active compounds, which were near 2.9% of everything screened.
# UBC13 inh – blocks human UBC13 polyubiquitin chain formation | P61088 | TR-FRET | inhibition, % at 20 µM | 330,000 tested, 0.47% active | AID 485273; in the data active = inhibition above about 45%, passing the limit was not always enough
# Target sequence (P61088 whole entry, looked up): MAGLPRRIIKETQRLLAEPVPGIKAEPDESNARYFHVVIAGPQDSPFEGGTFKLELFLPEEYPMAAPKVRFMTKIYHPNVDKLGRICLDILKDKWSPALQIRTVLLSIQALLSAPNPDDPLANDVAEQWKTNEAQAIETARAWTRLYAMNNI
# MEKK3 PB1 HTS – modulators (inhibitors or enhancers) of MEK5 binding to human MEKK3 PB1 domain. bead-based flow cytometry, Alexa488-MEK5 binding to MEKK3; actives lie on both sides; 0 = blocked by unlabeled MEK5, 100 = vehicle. binding response (% of control), % at 10 µM. 290,000 tested, 1.4% active. Q99759;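 active = binding response more than 3 SD above or below the average of its plate-row segment, actives on both sides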;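 also: Alexa488 bead fluorescence after subtracting the streptavidin-only scavenger bead signal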
# Apaf-1 inh – blocks human Apaf-1 apoptosome activity; O14727; reconstituted apoptosome caspase-3 activity, DEVD-Rh110 fluorescence; inhibition, % at 20 µM; 330,000 tested, 0.71% active; AID 489030; active = inhibition of at least 40% at 20 µM
#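 detection = Rh110 fluorescence intensity | test system = biochemical Apaf-1 apoptosome reconstitution | also added = cytochrome c and DEVD-Rh110 substrate | schedule = 30 min plus 50 min, RT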
# MEKK2 mut-MEK5 – signal of MEK5 binding to mutant human MEKK2 PB1 domain; percent response, % at 10 µM; 290,000 tested, 0.35% active; bead flow cytometry, Alexa488-MEK5 binding to MEKK2 mutant; in the data active = percent response above about 24%, passing the limit was not always enough
# MEKK2wt PB1 HTS – raises or lowers MEK5 binding to wildtype human MEKK2 PB1 domain. Q9Y2U5. bead flow cytometry, Alexa488-MEK5 binding to MEKK2 WT; actives lie on both sides. binding response (% of control), % at 10 µM. 290,000 tested, 1.1% active. AID 1531; in the data active = binding response below about 67% or above about 130%
# MEKK2wt confirm – raises or lowers MEK5 binding to wildtype human MEKK2, retest; bead flow cytometry, Alexa488-MEK5 binding to MEKK2 WT; actives lie on both sides; binding response (% of control), % at 10 µM; shares compounds with MEKK3 PB1 HTS; AID 1892; 5,900 tested, 2.4% active; in the data active = binding response below about 16% or above about 210%; inactive = in between
# MEKK2mut-MEK5 – signal of MEK5 binding to mutant human MEKK2, retest; AID 1893; shares compounds with MEKK3 PB1 HTS; bead flow cytometry, Alexa488-MEK5 binding to MEKK2 mutant; percent response, % at 10 µM; 5,900 tested, 2% active; in the data active = percent response mostly above about 71%, no sharp cut-off; inactive = mostly below about 38%;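 also: higher means compound restores mutant binding toward wildtype level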
# MEKK3-MEK5 inh – MEKK3-MEK5 PB1 inhibition, single concentration confirmation; 5,900 tested, 1.8% active; binding response (% of control), % at 10 µM; shares compounds with MEKK3 PB1 HTS; bead flow cytometry, Alexa488-MEK5 binding to MEKK3; active compounds read low;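 active = binding response below 72% of control, or above a set upper limit, though filed actives all read lower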;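 also: lower values mean stronger disruption of MEK5 binding to MEKK3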
# Numbers stand for hits; – = inactive; · = no result given; [ ] = another dose, or the depositor's remark.
SMILES,UBC13 inh,MEKK3 PB1 HTS,Apaf-1 inh,MEKK2 mut-MEK5,MEKK2wt PB1 HTS,MEKK2wt confirm,MEKK2mut-MEK5,MEKK3-MEK5 inh
Cc1ccc(NC(=O)CN(c2ccc(Cl)cc2)S(=O)(=O)c2cc([N+](=O)[O-])ccc2Cl)c(C)c1,–,–,–,–,–,·,·,·
Cc1nc2nc(SCC(=O)NCc3ccco3)nn2c(C)c1Cc1c(F)cccc1Cl,–,–,–,–,–,·,·,·
Fc1cccc(Cl)c1/C=N/n1c(-c2cccnc2)n[nH]c1=S,–,–,–,–,–,·,·,·
Cc1ccc(Cc2c(C)nc3nc(SCC(=O)NCc4ccco4)nn3c2C)cc1,–,122,–,–,–,–,–,–
O=C(Cc1cccc2ccccc12)Nc1c(F)cccc1F,–,–,–,–,–,·,·,·
CC(C)(C)OC(=O)N1CCC(c2cc(=O)n3[nH]cc(C(=O)Nc4ccc(F)c(Cl)c4)c3n2)CC1,–,129.0,–,–,–,–,–,–
CCC12CC3CC(C1)CC(C(=O)NNC(N)=O)(C3)C2,–,128,–,–,–,–,–,–
COc1ccc(-n2c(C)cc(-c3csc(N)n3)c2C)cc1,–,128,–,–,–,–,–,–
COc1cc(C(=O)NCC(=O)NNC(=O)C2COc3ccccc3O2)cc(OC)c1OC (stereo not given),–,·,–,·,·,·,·,·
Cc1ccc(NC(=O)c2cc(S(=O)(=O)NCCC3=CCCCC3)ccc2F)cc1F,–,–,–,–,–,·,·,·
Cc1ccc2nnnc(-c3ccccc3)c2c1,–,–,–,–,54[inhibitor],–,–,–
CN(C)c1ccc(/C=C/c2ccc3c4ccccc4ccc3[n+]2-c2ccccc2)cc1,·,18[inhibitor],·,–,41,–,–,–
O=C(COC(=O)c1ccc(Br)o1)Nc1cccc(S(=O)(=O)N2CCCCCC2)c1,–,–,–,–,–,·,·,·
Cc1[nH]c2ccccc2c1C(=O)COC(=O)Cn1cnc2ccccc21,–,–,–,55.0,–,–,–,–
O=C(CC1NCCc2ccccc21)Nc1ccc(Oc2ccccc2)cc1 (stereo not given),–,–,–,–,160,–,–,–
CC1(C)Cc2cccc(OCC(=O)OCC(=O)Nc3cccc(S(N)(=O)=O)c3)c2O1,–,–,–,–,–,·,·,·
COc1ccc(C(C)NCCC(c2ccc(OC(C)C)cc2)c2ccccc2OC)cc1 (stereo not given),–,–,–,45.0,194.0,–,–,–
CCCCC1=CC2=C(c3ccco3)C(=O)C(C)(OC(=O)c3ccc(OC)cc3)C(=O)C2=CN1CCN1CCOCC1 (stereo not given),–,–,–,–,142,–,–,–
N/C(COc1cc(Cl)cc(Cl)c1)=N\O,–,135,–,–,–,–,–,–
CCOC(=O)C1=NN(c2ccccc2)C2C(=O)N(c3ccccc3OC)C(=O)C12 (stereo not given),–,–,–,–,–,·,·,·
COc1ccc(CC(=O)N2CCCC(CNC(=O)c3ccccc3Cl)C2)cc1 (stereo not given),–,47[inhibitor],–,–,–,–,–,–
O=C(C[n+]1cc(Br)cc2ccccc21)c1ccc(Br)cc1,–,–,–,–,–,·,·,·
CC(=C/c1ccco1)/C=N/NC(=O)CSc1nnc(SCc2ccc(C)cc2)s1,–,–,–,–,–,·,·,·
CCN1/C(=C/c2ccc3cc(C)ccc3[n+]2CC)Sc2ccccc21,–,–,–,–,14.0[inhibitor],–,–,–
O=C(N/N=C/c1cccc(NC(=O)c2ccc(Cl)cc2)c1)c1ccc(O)cc1,–,44.0[inhibitor],–,–,38.0[inhibitor],–,–,–
SMILES,UBC13 inh,MEKK3 PB1 HTS,Apaf-1 inh,MEKK2 mut-MEK5,MEKK2wt PB1 HTS,MEKK2wt confirm,MEKK2mut-MEK5,MEKK3-MEK5 inh
CCC1=C(OC(=O)N(CC)CC)N2C(=O)OC(=NCCc3c[nH]c4ccccc34)[C@]2(Cc2ccccc2)[C@H]2C1=CC[C@H]1C(=O)N(CC(=O)OC)C(=O)[C@H]12,–,2.0[inhibitor],–,–,2.0[inhibitor],–,–,–
COc1ccc(-c2cc(-c3nnc(COC(=O)CC4CC5CCC4C5)o3)c3ccccc3n2)cc1OC (stereo not given),–,–,–,–,–,·,·,·
O=C(NC(NC(=S)Nc1ccc(Cl)cc1Cl)C(Cl)(Cl)Cl)c1cccc([N+](=O)[O-])c1 (stereo not given),–,141,–,–,145,–,–,–
COc1cc(/C=N/N=C/c2cc(OC)c(O)c(OC)c2)cc(OC)c1O,–,–,–,–,–,·,·,·
CN(C)CCCN(C(=O)c1ccc2c(c1)CCCC2)c1nc2ccc(F)cc2s1,–,138.0,–,–,142.0,–,–,–
Cn1c(N)c(C(=O)COC(=O)c2ccc3c(c2)C(=O)N(c2ccc(Cl)cc2)C3=O)c(=O)n(C)c1=O,–,–,–,–,–,·,·,·
O=C(c1cccc(S(=O)(=O)N2CCN(c3ccc(F)cc3)CC2)c1)N1CCCCCCC1,–,·,41.8,·,·,·,·,·
CCOc1cccc(NC(=O)c2cccc(F)c2)c1,–,–,–,–,–,·,·,·

# Compound activity from PubChem.
